High-throughput results from PubChem BioAssay.
FN deposition inh: fibronectin deposition inhibition; AID 743247; inhibition, % at 12.6 µM; AH1F fibroblasts, Alexa488-fibronectin deposition fluorescence, overnight; actives 0.086% (n = 350,000);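 active means mean inhibition across replicates of 30% or more, regardless of how many single replicates reach that level; inconclusive means mean under 30% yet at least half of replicates reach 30%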;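 further: positive control wells lacked labelled fibronectin entirely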
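Schedule: 1 h cell adhesion before compound, then overnight fibronectin incubation; test system: AH1F fibroblast monolayer depositing Alexa488-labelled fibronectin into matrix; quantity: 10000 AH1F cells per well; probe or stimulus: fluorescent fibronectin at 24 nM final; signal: fluorescence, ex 485 nm, em 525 nm; evaluation: percent inhibition as loss of matrix-bound fibronectin fluorescence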
EWS-Fli inh: EWS/Fli transcriptional activity inhibition | A673 NR0B1-luciferase reporter, viability-normalised | inhibition, % at 12.6 µM | actives 0.67% (n = 350,000);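 active means mean inhibition of at least 50% after viability correction, with every replicate also passing that limit; inconclusive means mean reaches 50% but only one of two replicates passes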;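 further: firefly luciferase signal divided by Alamar Blue viability fluorescence both relative to DMSO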
LGR2 antag: inhibitors of bursicon-induced Drosophila LGR2 receptor cAMP signaling; inhibition, % at 9.99 µM; actives 0.35% (n = 380,000); HEK293 LGR2, CRE-luciferase, bursicon-stimulated, 4 h; AID 720647;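 active means drop in luminescence signal, shown as inhibition above about 50% in the replicate tests, limit read from the data, passing the limit was not always enough; inconclusive means probably only some replicates passing the limit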;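 further: agonist challenge used bursicon conditioned medium at about half maximal strength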
XiGFP reactiv: X-chromosome reactivation activator. AID 743238. actives 0.055% (n = 360,000). XiGFP mouse fibroblasts, % GFP-positive cells imaging, 3 d; cells co-treated with 5-aza-dC sensitizer; scaled so ellipticine positive control = 100%. activation, % at 7.58 µM;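 active means mean normalized replicate activation at least 10% and every replicate at or above 10%; inconclusive means only one of the two criteria met; inactive means mean below 10% and not all replicates reach 10%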;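 further: 0% = median of on-plate neutral control wells and 100% = ellipticine 6 µM median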
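System: 68-5-11 XiGFP fibroblast line; Timing: 3 days compound exposure; Compound dosing: one concentration, pinned; Benchmarks: positive control ellipticine, 6 µM final; Buffer or medium: DMEM containing 5-aza-dC.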
TWEAK Fn14 block: blocks TWEAK-Fn14 interaction in a reporter cell assay | TWEAK-stimulated Fn14 reporter cells, luciferase luminescence, 8 h | inhibition, % at 10 µM | actives 2% (n = 360,000) | AID 1159606; in the data active means inhibition above about 50%
TROY signal inh: inhibitors of TROY-dependent NF-kB signaling. inhibition, % at 10 µM. actives 0.98% (n = 360,000). Q293 LMP1-TROYcd NF-kB luciferase reporter, 4 h;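 active means compounds whose plate-normalised and pattern-corrected inhibition of the luciferase reporter signal at the single screening dose is 50% or more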
* = called active by the depositor; ? = inconclusive; . = no result given. In the library only some 2.3% were active in any assay of this set; here they are far more common.

SMILES	FN deposition inh	EWS-Fli inh	LGR2 antag	XiGFP reactiv	TWEAK Fn14 block	TROY signal inh
Cc1ccc(C(=O)Nc2cccc(C(F)(F)F)c2)cc1NC(=O)c1csc(-c2ccncc2)n1	.	.	.	.	32	10
COc1ccc(-n2c(C)cc(C(=O)COc3ccc(C)nc3[N+](=O)[O-])c2C)cc1	2	.	14	0	50	58*
O=C(CN1CCC(n2nnc3cc(C(F)(F)F)ccc32)CC1)Nc1ccc2c(c1)CCC2	.	.	.	.	2	9
C[C@H](CO)N1C[C@H](C)[C@@H](CN(C)Cc2ccccc2)Oc2c(NC(=O)Cc3cn(C)c4ccccc34)cccc2C1=O	24	.	.	0	.	.
Oc1ccccc1/C=N/Nc1nccnc1Cl	7	.	.	.	-38	-17
Nc1nc2ccccc2n1/N=C/c1ccc(-c2ccccc2)o1	-2	.	.	.	53*	-23
CC(C)C(=O)N=C1NC(=O)CS1	-4	4	0	0	-4	3
O=C1S/C(=C/c2ccc(N3CCOCC3)o2)C(=O)N1Cc1ccc(F)cc1	-1	.	.	.	-11	2
C[C@@H]1CN([C@H](C)CO)C(=O)c2cc(NS(C)(=O)=O)ccc2O[C@@H](C)CCCCO[C@H]1CN(C)CC1CC1	-6	.	6	0	.	.
O=C(NCc1ccccc1)C1Cc2c(-c3ccc4c(c3)OCO4)ccnc2O1 (stereo unspecified)	-31	60*	-19	1	-14	7
Cc1ccc(OCCCCCCN2CCNCC2)c(Br)c1	3	33	?	0	58*	49
CCC(=O)N1CC[C@@H]2[C@@H](CO)N(C)c3ccc(-c4ccccc4)cc3[C@@H]21	3	2	-9	0	.	.
C[C@H](CO)N1C[C@H](C)[C@@H](CN(C)C(=O)Cc2ccccc2)Oc2cc(C#Cc3ccccc3F)ccc2S1(=O)=O	.	34	18	0	.	.
O=[N+]([O-])c1ccc(/C=N/N=C/c2ccc([N+](=O)[O-])o2)o1	-3	?	82*	2	84*	-61
Cc1ccc(S(=O)(=O)N[C@@H](Cc2ccccc2)C(=O)CCl)cc1	0	19	.	0	66*	5
Oc1c(N=Nc2ccc(F)cc2)ccc2ccccc12	1	4	7	0	54*	38
Cc1cccc(C(=O)n2c(=S)nc3cc(C)ccn32)c1	-6	26	80*	0	85*	71*
O=C1C(Cl)=C(NCc2cccnc2)C(=O)c2ccccc21	13	58*	5	0	6	-29
O=C(C[C@@H]1CC[C@@H](NC(=O)c2ccncc2)[C@H](CO)O1)NCC1CC1	-6	-7	2	0	.	.
CC(C)(C)C(=O)N1CCN(c2ccc(NC(=O)c3ccc([N+](=O)[O-])o3)cc2)CC1	11	54*	5	1	-9	-15
Cc1ccc(CNc2ccc(N3CCOCC3)cc2)s1	.	.	.	.	9	50*
CN(C)c1cccc(N(C)C)c1CNC(=O)NC(=O)c1c(F)cccc1F	.	-2	14	0	-4	-1
CCc1ccccc1NC(=O)CN(C)C(=O)Cn1ncc(Cl)c(Cl)c1=O	13	63*	.	6	93*	11
CCc1ccc(N2CC(C(=O)Nc3ccc4c(c3)OCCO4)CC2=O)cc1 (stereo unspecified)	1	13	13	0	51*	55*
CCC(=O)N1CCC2(CC1)CN(C(=O)c1ccccn1)[C@@H](CO)c1c2c2ccc(OC)cc2n1C	.	.	.	0	.	.
SMILES	FN deposition inh	EWS-Fli inh	LGR2 antag	XiGFP reactiv	TWEAK Fn14 block	TROY signal inh
C[C@@H]1CCCCO[C@H](CN(C)S(=O)(=O)c2ccc(F)cc2)[C@H](C)CN([C@H](C)CO)C(=O)c2cc(NS(C)(=O)=O)ccc2O1	7	.	0	0	.	.
CC(C)c1cn(CC[C@H]2CC[C@@H](NC(=O)C3CCOCC3)[C@H](CO)O2)nn1	.	.	-25	0	.	.
CCC(C)C(=O)N1CCc2cc(-c3csc(N)n3)ccc21 (stereo unspecified)	.	.	.	.	-4	7
CCN(CC)S(=O)(=O)c1ccc(NC(=O)Nc2cccc(C(F)(F)F)c2)cc1	4	.	.	.	76*	58*
CC1=CC2C(C(O)CC3(C)C2CC(C)C32OCOC23COCO3)C2(C)C/C(=C\O)C(=O)C=C12 (stereo unspecified)	-8	40	80*	0	109*	83*
Cc1cc(C)c2[nH]c(O)c(N=NC(=S)NCC3CCCO3)c2c1 (stereo unspecified)	-1	.	-1	0	9	-3
CC(C)c1c(C(=O)N/N=C/c2ccc(OCc3ccccc3)cc2)nnn1-c1nonc1N	13	.	-29	0	-34	-19
COc1ccc(-n2c(C)cc(C(=O)CCl)c2C)cc1	-3	61*	11	0	4	11
Cc1ccc2sc(N(CCCN(C)C)C(=O)CCS(=O)(=O)c3ccccc3)nc2c1C	13	.	5	0	63*	-22
CCOC(=O)N1CCN(S(=O)(=O)c2ccc(C)cc2)CC1	6	-11	-6	0	77*	18
COc1ccc(S(=O)(=O)N[C@H]2CC[C@@H](CC(=O)O)O[C@@H]2CO)cc1	-6	-3	-7	0	.	.
CCOC(=O)c1c(C)oc2c1c(C=NCC1CCCO1)c(O)c1ccccc12 (stereo unspecified)	-10	.	.	.	29	69*
COc1ccc(-c2nnc(SCc3nc4ccccc4c(=O)[nH]3)o2)cc1	9	-23	0	0	51*	56*
O=C(CSc1nccn(-c2ccc3c(c2)OCCO3)c1=O)Nc1ccccc1	-9	-63	-38	0	62*	66*
C[C@@H]1CN([C@@H](C)CO)C(=O)c2cc(NC(=O)Nc3ccc(F)cc3)ccc2O[C@@H]1CN(C)S(=O)(=O)c1cn(C)cn1	.	6	12	0	.	.
COCCCNCC(O)COc1ccccc1F (stereo unspecified)	1	-37	2	0	98*	-5
COc1ccc2c3c(n(C)c2c1)[C@H](CO)N(C(=O)Nc1ccc(F)cc1)CC31CN(C(=O)NC(C)C)C1	.	.	.	0	.	.
O=c1nc2s/c(=C\c3ccc(-c4ccccc4[N+](=O)[O-])o3)c(=O)n2nc1-c1ccccc1	4	8	15	0	57*	42
COc1cc2sc3ccc(C#CC4(O)CCCCC4)cc3c(=O)c2cc1OC	-14	-10	94*	2	92*	84*
CN(C)CC(=O)Nc1ccc2c(c1)[C@@H]1C[C@H](CC(=O)NCc3ccccc3F)O[C@@H](CO)[C@@H]1O2	-7	2	3	0	.	.
